Laboratory results published in ChEMBL document CHEMBL4371052, “Diarylcarbonates are a new class of deubiquitinating enzyme inhibitor” (Bioorg Med Chem Lett, 2019).
The source made the active and inactive calls. The rule behind the calls is not given here.

Experiments:
[1] = biological target: Ubiquitin carboxyl-terminal hydrolase 9X (Homo sapiens) (UniProt Q93008); assay: Inhibition of USP9x in human K562 cells assessed as decrease in Bcr-Abl expression at 50 uM measured after 4 hrs in presence of proteasome inhibitor bortezomib by Western blot analysis; assay type: cell-based
Procedure, shortened: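 K562 cells treated with 50 μM compound with or without bortezomib (6 μM) for 4 h. Lysates were sonicated in SDS, and Bcr-Abl was measured by anti-Abl immunoblot with quantitation.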

[2] = biological target: T1, Ubiquitin carboxyl-terminal hydrolase 19 (Homo sapiens) (UniProt O94966); assay: Inhibition of USP19 in HEK293T cell lysates at 25 uM using HA-tagged vinyl-sulfone as substrate preincubated for 19 to 60 mins followed by substrate addition and measured after 19 to 25 mins by Western blot analysis; assay type: subcellular; conditions: Lysate
T1 sequence (whole entry): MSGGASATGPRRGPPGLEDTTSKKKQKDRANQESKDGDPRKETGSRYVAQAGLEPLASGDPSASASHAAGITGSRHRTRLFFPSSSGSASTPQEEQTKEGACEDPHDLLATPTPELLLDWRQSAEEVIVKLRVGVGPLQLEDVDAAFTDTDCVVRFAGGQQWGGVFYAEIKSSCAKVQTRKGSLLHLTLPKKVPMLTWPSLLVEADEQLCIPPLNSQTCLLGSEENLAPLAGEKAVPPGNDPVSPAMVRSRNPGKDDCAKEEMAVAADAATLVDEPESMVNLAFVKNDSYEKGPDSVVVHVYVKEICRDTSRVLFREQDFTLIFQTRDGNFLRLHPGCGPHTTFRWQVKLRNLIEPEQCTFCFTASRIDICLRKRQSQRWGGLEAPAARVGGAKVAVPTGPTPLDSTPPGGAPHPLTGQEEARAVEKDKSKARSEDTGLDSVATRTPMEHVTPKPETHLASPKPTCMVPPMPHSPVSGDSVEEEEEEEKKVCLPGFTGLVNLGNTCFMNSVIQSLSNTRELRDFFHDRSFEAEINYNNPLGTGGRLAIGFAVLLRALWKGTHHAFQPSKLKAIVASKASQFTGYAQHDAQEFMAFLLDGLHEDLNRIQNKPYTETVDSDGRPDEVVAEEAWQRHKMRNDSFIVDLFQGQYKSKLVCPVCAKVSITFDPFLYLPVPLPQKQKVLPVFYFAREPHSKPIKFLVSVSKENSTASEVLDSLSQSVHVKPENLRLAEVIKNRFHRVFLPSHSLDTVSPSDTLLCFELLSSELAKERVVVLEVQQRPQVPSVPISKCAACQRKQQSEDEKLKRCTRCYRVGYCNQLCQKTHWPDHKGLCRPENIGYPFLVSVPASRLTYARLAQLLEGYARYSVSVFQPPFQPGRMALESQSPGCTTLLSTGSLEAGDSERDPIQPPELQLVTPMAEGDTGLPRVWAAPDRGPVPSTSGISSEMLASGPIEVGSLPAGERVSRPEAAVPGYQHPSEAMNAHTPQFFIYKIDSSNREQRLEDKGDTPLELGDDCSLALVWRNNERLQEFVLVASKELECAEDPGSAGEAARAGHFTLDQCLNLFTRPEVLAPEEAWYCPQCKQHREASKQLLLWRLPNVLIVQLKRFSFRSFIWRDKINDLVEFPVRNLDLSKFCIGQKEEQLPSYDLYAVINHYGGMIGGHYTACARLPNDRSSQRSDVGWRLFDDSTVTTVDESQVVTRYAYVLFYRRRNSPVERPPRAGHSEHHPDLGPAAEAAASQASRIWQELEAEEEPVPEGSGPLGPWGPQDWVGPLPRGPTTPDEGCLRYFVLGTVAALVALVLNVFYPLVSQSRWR

[3] = biological target: Ubiquitin carboxyl-terminal hydrolase 17-like protein 24 (Homo sapiens) (UniProt Q0WX57); assay: Inhibition of USP17 in HEK293T cell lysates at 25 uM using HA-tagged vinyl-sulfone as substrate preincubated for 19 to 60 mins followed by substrate addition and measured after 19 to 25 mins by Western blot analysis; assay type: subcellular; conditions: Lysate
K562 [4] = assay: Inhibition of deubiquitinase in human K562 cells assessed as accumulation of K48-linked HMW-Ub protein at 50 uM measured after 2 hrs by Western blot analysis; assay type: cell-based
Procedure, shortened: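 K562 cells exposed to compound at 50 μM for 2 h; K48-linked ubiquitin accumulation read by immunoblotting.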

[5] = biological target: Ubiquitin carboxyl-terminal hydrolase 9X (Homo sapiens) (UniProt Q93008); assay: Inhibition of USP9x in HEK293T cell lysates at 25 uM using HA-tagged vinyl-sulfone as substrate preincubated for 19 to 60 mins followed by substrate addition and measured after 19 to 25 mins by Western blot analysis; assay type: subcellular; conditions: Lysate
[6] = biological target: Ubiquitin carboxyl-terminal hydrolase 28 (Homo sapiens) (UniProt Q96RU2); assay: Inhibition of USP28 in HEK293T cell lysates at 25 uM using HA-tagged vinyl-sulfone as substrate measured after 2 to 30 mins by Western blot analysis; assay type: subcellular; conditions: Lysate
Procedure, shortened: (§1)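 HEK 293T lysate (1.5 mg/ml) given compound (25 μM) or DMSO at the same time as HA-Ub-VS (1.5 μM). Aliquots withdrawn over time were run on SDS-PAGE and immunoblotted for HA.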

[7] = biological target: Ubiquitin carboxyl-terminal hydrolase 7 (Homo sapiens) (UniProt Q93009); assay: Inhibition of USP7 in HEK293T cell lysates assessed as ratio of HA-Ub-VS modified USP7 to total USP7 at 50 uM using HA-Ub vinyl-sulfone as substrate preincubated for 19 to 60 mins followed by substrate addition and measured after 19 to 25 mins by Western blot analysis (reference value: 0.5); assay type: subcellular; conditions: Lysate
Procedure, shortened: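 HEK 293T lysate incubated with compound, then treated with HA-Ub-VS. Samples were run on SDS-PAGE and blotted with anti-USP7, and the probe-modified USP7 band was distinguished from unmodified USP7.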

[8] = biological target: Ubiquitin carboxyl-terminal hydrolase 28 (Homo sapiens) (UniProt Q96RU2); assay: Inhibition of USP28 in HEK293T cell lysates at 25 uM using HA-tagged vinyl-sulfone as substrate preincubated for 19 to 60 mins followed by substrate addition and measured after 19 to 25 mins by Western blot analysis; assay type: subcellular; conditions: Lysate
[9] = biological target: Ubiquitin carboxyl-terminal hydrolase 7 (Homo sapiens) (UniProt Q93009); assay: Inhibition of USP7 in human MCF7 cells assessed as accumulation of K48-Ub protein at 50 uM after 4 hrs by Western blot analysis; assay type: cell-based
Procedure, shortened: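 MCF7 cells exposed to 50 μM compound for 4 h. K48-linked ubiquitin chains were detected by immunoblot.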

[10] = biological target: Ubiquitin carboxyl-terminal hydrolase 7 (Homo sapiens) (UniProt Q93009); assay: Inhibition of recombinant His6-tagged USP7 catalytic domain (unknown origin) assessed as association constant using Ub-AMC as substrate by fluorescence assay
[11] = biological target: Ubiquitin carboxyl-terminal hydrolase 7 (Homo sapiens) (UniProt Q93009); assay: Inhibition of USP7 in HEK293T cell lysates at 25 uM using HA-tagged vinyl-sulfone as substrate measured after 2 to 30 mins by Western blot analysis; assay type: subcellular; conditions: Lysate; procedure, shortened: as §1
[12] = biological target: Ubiquitin carboxyl-terminal hydrolase isozyme L1 (Homo sapiens) (UniProt P09936); assay: Inhibition of UCHL1 in HEK293T cell lysates at 25 uM using HA-tagged vinyl-sulfone as substrate measured after 2 to 30 mins by Western blot analysis; assay type: subcellular; conditions: Lysate; procedure, shortened: as §1
K562 [13] = assay: Cell cycle arrest in human K562 cells assessed as increase in accumulation at sub G1-phase after 24 hrs by propidium iodide staining based flow cytometry; assay type: functional
Procedure, shortened: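 K562 cells exposed to compound for 24 h, then analysed for cell cycle by FACS. Sub-G1 cells were counted as apoptotic, with the G1 fraction reported separately.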

Ubiquitin carboxyl-terminal hydrolase 7 (Homo sapiens), sequence (Q93009 whole entry, looked up, the tested form may be a part): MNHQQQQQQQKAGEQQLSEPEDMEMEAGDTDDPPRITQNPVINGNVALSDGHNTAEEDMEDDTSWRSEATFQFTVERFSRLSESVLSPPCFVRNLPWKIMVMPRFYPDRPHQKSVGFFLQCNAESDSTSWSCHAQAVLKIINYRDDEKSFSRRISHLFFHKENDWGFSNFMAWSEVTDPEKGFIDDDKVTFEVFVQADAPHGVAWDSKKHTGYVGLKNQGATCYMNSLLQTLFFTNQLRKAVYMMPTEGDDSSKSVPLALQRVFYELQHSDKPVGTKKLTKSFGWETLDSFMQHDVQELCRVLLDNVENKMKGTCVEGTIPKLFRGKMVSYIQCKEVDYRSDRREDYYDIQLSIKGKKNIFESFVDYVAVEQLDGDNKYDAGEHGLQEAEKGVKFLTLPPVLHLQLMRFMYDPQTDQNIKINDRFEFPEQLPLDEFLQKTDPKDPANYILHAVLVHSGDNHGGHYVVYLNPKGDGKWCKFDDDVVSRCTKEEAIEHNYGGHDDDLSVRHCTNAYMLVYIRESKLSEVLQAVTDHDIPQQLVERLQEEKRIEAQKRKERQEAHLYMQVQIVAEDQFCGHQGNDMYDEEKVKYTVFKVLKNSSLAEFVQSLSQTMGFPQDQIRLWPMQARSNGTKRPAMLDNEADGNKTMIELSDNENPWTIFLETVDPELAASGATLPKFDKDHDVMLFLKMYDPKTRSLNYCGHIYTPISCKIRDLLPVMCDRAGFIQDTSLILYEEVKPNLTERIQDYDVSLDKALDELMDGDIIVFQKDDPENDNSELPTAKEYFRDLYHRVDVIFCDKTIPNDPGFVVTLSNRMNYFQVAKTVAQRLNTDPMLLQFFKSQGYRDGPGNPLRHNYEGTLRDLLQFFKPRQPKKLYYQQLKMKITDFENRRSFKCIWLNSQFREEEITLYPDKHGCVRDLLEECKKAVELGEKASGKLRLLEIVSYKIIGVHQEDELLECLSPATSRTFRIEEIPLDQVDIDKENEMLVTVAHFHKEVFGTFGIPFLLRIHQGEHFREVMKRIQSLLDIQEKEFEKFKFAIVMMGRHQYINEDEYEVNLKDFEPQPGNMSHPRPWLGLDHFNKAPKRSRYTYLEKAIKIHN
Ubiquitin carboxyl-terminal hydrolase 28 (Homo sapiens), sequence (Q96RU2 whole entry): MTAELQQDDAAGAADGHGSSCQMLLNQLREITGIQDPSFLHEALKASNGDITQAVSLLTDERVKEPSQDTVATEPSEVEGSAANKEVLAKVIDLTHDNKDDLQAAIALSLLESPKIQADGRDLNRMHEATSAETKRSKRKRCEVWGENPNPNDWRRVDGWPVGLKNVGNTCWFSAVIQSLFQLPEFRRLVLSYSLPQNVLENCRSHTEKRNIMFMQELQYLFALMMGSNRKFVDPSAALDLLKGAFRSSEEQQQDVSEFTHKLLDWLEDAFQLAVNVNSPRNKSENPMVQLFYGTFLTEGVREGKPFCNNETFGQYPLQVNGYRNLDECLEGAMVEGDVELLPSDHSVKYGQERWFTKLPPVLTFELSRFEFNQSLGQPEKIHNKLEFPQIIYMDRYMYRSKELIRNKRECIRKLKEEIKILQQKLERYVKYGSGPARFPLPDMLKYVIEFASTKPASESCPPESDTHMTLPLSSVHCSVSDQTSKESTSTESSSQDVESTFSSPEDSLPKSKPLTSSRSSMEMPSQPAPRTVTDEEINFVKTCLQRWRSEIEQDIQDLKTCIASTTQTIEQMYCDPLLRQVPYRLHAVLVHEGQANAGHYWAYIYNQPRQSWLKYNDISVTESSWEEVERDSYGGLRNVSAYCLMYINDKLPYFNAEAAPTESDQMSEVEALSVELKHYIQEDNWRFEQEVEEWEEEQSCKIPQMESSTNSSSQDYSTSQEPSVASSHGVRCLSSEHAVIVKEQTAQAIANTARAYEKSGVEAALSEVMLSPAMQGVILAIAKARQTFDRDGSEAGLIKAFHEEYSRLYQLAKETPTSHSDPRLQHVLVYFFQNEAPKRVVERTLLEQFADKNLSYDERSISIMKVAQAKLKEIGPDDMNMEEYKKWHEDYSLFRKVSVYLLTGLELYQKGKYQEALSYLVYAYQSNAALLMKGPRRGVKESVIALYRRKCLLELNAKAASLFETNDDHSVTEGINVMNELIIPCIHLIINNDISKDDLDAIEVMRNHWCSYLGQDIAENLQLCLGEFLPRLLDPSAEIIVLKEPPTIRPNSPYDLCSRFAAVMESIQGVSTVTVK
Ubiquitin carboxyl-terminal hydrolase 9X (Homo sapiens), sequence (Q93008 whole entry): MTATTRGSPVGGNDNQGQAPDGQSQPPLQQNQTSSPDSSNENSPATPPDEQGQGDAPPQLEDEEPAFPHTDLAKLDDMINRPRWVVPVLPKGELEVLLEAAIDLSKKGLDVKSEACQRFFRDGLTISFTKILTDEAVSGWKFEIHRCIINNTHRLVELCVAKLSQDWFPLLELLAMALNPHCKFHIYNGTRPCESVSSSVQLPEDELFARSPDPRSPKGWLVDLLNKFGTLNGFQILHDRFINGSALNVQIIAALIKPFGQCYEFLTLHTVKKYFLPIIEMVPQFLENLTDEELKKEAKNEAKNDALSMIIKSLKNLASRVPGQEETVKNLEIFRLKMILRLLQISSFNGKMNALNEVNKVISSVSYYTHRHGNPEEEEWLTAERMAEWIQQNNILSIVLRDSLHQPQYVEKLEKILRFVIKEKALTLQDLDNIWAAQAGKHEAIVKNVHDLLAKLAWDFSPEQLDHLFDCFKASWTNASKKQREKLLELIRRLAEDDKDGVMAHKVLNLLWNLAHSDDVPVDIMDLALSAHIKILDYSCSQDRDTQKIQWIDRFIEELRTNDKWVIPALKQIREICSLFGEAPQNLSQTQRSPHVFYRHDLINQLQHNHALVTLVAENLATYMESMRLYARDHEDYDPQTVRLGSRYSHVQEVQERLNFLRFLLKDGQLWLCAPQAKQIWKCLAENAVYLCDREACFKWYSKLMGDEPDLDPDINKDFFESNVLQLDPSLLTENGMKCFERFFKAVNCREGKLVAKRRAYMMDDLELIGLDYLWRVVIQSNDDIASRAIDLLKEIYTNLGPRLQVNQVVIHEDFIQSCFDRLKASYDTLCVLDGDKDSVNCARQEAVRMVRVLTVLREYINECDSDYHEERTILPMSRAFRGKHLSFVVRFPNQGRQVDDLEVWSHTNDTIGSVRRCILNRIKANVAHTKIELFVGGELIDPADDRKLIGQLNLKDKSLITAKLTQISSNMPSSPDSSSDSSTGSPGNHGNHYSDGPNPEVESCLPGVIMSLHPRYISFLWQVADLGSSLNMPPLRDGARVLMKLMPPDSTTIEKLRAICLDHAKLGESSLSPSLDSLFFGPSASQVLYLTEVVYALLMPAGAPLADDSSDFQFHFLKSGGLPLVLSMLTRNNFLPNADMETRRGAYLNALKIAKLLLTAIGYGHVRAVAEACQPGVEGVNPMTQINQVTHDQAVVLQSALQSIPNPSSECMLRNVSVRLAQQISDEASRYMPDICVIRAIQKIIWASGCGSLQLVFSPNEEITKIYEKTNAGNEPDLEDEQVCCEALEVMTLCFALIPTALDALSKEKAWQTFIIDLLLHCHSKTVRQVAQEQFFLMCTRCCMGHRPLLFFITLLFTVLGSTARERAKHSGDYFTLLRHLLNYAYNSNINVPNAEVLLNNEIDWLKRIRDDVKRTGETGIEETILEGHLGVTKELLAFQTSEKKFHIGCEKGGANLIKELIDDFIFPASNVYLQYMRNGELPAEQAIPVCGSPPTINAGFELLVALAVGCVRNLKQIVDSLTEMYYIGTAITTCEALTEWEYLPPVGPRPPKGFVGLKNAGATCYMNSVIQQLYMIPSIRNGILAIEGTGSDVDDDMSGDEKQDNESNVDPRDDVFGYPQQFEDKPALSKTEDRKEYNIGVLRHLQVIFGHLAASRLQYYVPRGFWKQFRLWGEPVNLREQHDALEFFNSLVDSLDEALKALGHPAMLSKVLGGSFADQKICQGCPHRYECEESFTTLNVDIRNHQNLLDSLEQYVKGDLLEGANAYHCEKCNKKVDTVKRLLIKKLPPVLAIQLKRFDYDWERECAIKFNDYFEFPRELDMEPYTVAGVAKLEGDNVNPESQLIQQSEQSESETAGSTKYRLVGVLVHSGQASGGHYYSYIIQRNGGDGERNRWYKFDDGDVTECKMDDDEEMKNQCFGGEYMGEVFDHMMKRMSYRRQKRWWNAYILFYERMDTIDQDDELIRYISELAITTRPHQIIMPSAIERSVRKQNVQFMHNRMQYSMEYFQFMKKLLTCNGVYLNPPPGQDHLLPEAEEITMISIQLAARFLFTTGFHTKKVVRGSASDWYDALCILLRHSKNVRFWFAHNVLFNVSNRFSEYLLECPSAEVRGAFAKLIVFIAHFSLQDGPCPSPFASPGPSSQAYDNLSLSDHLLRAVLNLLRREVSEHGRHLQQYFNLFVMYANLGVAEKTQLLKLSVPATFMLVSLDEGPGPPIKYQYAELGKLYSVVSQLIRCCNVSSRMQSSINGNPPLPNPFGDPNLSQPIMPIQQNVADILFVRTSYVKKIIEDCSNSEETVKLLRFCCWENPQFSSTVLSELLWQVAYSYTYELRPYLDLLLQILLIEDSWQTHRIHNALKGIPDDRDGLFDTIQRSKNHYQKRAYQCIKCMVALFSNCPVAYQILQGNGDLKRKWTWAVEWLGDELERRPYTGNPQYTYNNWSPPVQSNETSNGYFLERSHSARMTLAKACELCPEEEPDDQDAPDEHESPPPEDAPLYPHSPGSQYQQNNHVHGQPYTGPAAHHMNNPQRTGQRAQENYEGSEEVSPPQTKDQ
Ubiquitin carboxyl-terminal hydrolase isozyme L1 (Homo sapiens), sequence (P09936 whole entry, looked up): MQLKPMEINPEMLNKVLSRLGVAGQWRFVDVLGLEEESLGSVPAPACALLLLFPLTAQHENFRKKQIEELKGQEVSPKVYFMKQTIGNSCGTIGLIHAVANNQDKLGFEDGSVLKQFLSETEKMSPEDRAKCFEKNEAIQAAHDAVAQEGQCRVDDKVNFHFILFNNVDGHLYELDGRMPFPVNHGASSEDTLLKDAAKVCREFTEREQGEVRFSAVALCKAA

inhibition [1]: Active | inhibition [2]: Active | inhibition [3]: Active | inhibition [5]: Active | inhibition [6]: inactive | Ratio [7]: 0.4 | inhibition [8]: Active | inhibition [9]: Active | K [10]: 9 M⁻¹ s⁻¹ | inhibition [11]: inactive | inhibition [12]: inactive
SMILES: NCc1ccc(OC(=O)Oc2ccc3ccccc3c2)cc1
inhibition (K562 [4]): Active | Activity (K562 [13]): Dose-dependent effect
